Screens: PubChem, Broad Institute
SIRT5 block = SIRT5 desuccinylase inhibitors, primary screen, biochemical, fluorescence imaging, single point, set 5; NAD-dependent protein deacylase sirtuin-5, mitochondrial (Homo sapiens), Q9NXA8; Purified SirT5, succinyl-peptide AMC, trypsin-coupled fluorescence; inhibition, % at 15 µM; hit rate 1.1% among 330,000; AID 652115, 2013; in the data active = inhibition above about 15%
Target sequence (Q9NXA8 whole entry, looked up): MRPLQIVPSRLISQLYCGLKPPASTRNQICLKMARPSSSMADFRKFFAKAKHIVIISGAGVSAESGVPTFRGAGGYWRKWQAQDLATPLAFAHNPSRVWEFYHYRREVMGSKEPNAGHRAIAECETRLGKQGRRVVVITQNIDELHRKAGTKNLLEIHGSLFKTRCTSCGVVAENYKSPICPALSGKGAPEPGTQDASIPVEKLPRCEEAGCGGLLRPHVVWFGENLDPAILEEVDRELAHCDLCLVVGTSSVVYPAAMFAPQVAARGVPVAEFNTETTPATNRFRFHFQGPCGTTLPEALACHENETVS
ERAP1 inh = human ERAP1 aminopeptidase inhibitors, primary screen, biochemical, single point, plate reader; hit rate 0.15% among 340,000; inhibition, % at 10.7 µM; recombinant ERAP1, Leu-AMC fluorescence, 60 min; Endoplasmic reticulum aminopeptidase 1 (Homo sapiens), Q9NZ08;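 active = mean replicate inhibition of at least 30%, or all replicates individually reaching that 30% level; inactive = mean below 30% and not every replicate reaching it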
FN deposition inh = inhibitors of fibronectin matrix deposition, primary screen, AH1F cells, Alexa488-fibronectin fluorescence, plate reader; AH1F fibroblasts, overnight; inhibition, % at 12.6 µM; hit rate 0.086% among 350,000; AID 743247, 2014;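 active = mean inhibition across replicates of 30% or more, regardless of how many single replicates reach that level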
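Material: AH1F fibroblast monolayer depositing Alexa488-labelled fibronectin into matrix / Amount: 10000 AH1F cells per well / Signal: fluorescence 485/525 nm / Medium: DMEM, 2% serum / Compound: single dose, pinned / Incubation: 1 h cell adhesion before compound, then overnight fibronectin incubation / Reagent: Alexa488-FN, 24 nM final / Read-out: inhibition of fibronectin deposition signal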
PGC1a acetyl inh = inhibitors of PGC1a acetylation signal, primary screen, cell-based, U2OS, AlphaScreen, inhibitor mode; AlphaScreen anti-acetyl-lysine; with virally co-expressed GCN5 acetyltransferase; inhibition, % at 15.6 µM; hit rate 0.17% among 350,000; AID 651687, 2012;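 active = every replicate shows inhibition of at least 40%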
FGF22 binding = binders of human FGF22 protein, primary screen, FGF22 synaptogenesis inhibitor project, biophysical, thermal shift, single point; Fibroblast growth factor 22 (Homo sapiens), Q9HCT0; recombinant FGF22 thermal shift, SYPRO orange fluorescence; percent of sucrose octasulfate shift, DMSO zero; activity (Tm shift, normalised), % at 9.99 µM; hit rate 1.5% among 340,000;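 active = mean Tm shift, scaled 0 neutral to 100 positive control, at about 1.3% or above, every replicate too, limit read from the data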
Target sequence (Q9HCT0 whole entry, looked up): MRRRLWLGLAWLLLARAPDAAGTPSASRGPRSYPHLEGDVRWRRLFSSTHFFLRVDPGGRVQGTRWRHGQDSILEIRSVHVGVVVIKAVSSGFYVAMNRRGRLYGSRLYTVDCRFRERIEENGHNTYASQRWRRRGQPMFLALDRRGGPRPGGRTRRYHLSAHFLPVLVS
Each line names hits and unclear results; the compound was inactive in the other large screens. The list is not random: actives were taken first. Their share in the collection is about 2.2%.

CN=C(NC(=O)Nc1c(C)cccc1C)NC(=O)Nc1c(C)cccc1C	FGF22 binding 43.7
COc1cc(/C=C2\SC(=S)N(C(C(=O)O)c3ccccc3)C2=O)cc(OC)c1OC (stereo not given)	SIRT5 block 16
C/C(N)=C(/C#N)C(=O)CSc1nnc(Nc2cccc(C)c2C)s1	none
COc1cccc(-c2ccc3c(c2)O[C@H](CN(C)Cc2cncnc2)[C@H](C)CN([C@@H](C)CO)S3(=O)=O)c1	none
COc1ccccc1S(=O)(=O)N[C@H]1CC[C@@H](CCNC(=O)C2CCOCC2)O[C@H]1CO	none (no result: FN deposition inh)
Cc1noc(C)c1S(=O)(=O)Nc1ccc2c(c1)C(=O)N([C@@H](C)CO)C[C@H](C)[C@H](CN(C)C(=O)C1CCCCC1)OCCCC[C@H](C)O2	none (no result: FN deposition inh)
Cc1cc2ccccn2c1C(=O)c1cc([N+](=O)[O-])cc([N+](=O)[O-])c1	none
CN(C)CC(=O)Nc1ccc(S(N)(=O)=O)cc1	none (no result: SIRT5 block, ERAP1 inh, FGF22 binding)
COc1ccc2c3c([nH]c2c1)[C@H](CO)N(C(=O)Nc1ccccc1F)CC31CCN(C(=O)C2CC2)CC1	none (no result: FN deposition inh)
C[C@H]1CN([C@@H](C)CO)C(=O)c2cccc(NC(=O)c3cnccn3)c2O[C@@H]1CN(C)Cc1ccncc1	none
O=C(C[C@@H]1CC[C@@H]2[C@H](COC[C@@H](O)CN2Cc2nccs2)O1)NCc1ccc(F)cc1	none
CCSC1=NCCN1S(=O)(=O)c1ccc(Cl)cc1	FGF22 binding 43 (no result: PGC1a acetyl inh)
C[C@H](NC(=O)[C@H]1[C@H](CO)[C@H]2Cn3c(cccc3=O)[C@@H]1N2Cc1cccnc1)c1ccccc1	none (no result: FN deposition inh, PGC1a acetyl inh)
C[C@H]1CN([C@@H](C)CO)S(=O)(=O)c2ccc(-c3cccc(F)c3)cc2O[C@@H]1CN(C)S(=O)(=O)c1ccccc1	SIRT5 block 15.6 (no result: FN deposition inh)
COc1ccc(NC(=O)N(C)C[C@H]2Oc3c(NC(=O)C4CCOCC4)cccc3C(=O)N([C@H](C)CO)C[C@H]2C)cc1	none (no result: FN deposition inh)
O=C(Cc1ccc(F)cc1)OCC(=O)N1CCN(S(=O)(=O)c2ccc(Cl)cc2)CC1	SIRT5 block 19 (no result: PGC1a acetyl inh)
COC(=O)c1ccc2nc(NC(=O)C3CCCCC3)sc2c1	none (no result: PGC1a acetyl inh)
N#Cc1ccccc1CN1C(=O)S/C(=C/c2cccn2-c2ccc(C(=O)O)cc2)C1=O	none (no result: SIRT5 block, ERAP1 inh, FN deposition inh, FGF22 binding)
CCOc1ccc(NC(=O)Nc2ccc(NC(C)=O)cc2)cc1	none (no result: PGC1a acetyl inh)
Cc1ccc(S(=O)(=O)N2CCN(C(=O)N(c3ccccc3)c3ccccc3)CC2)cc1	none (no result: SIRT5 block, ERAP1 inh, FGF22 binding)
CC/C(CC(=O)C(F)(F)F)=N\NC(=O)/C(C#N)=C/N(C)C	SIRT5 block 18.1
NC(=N\N=Cc1ccccc1)/C(N)=N/N=Cc1ccccc1	FGF22 binding 44.0 (no result: SIRT5 block)
CCCCCCCCCCOC(=O)Cn1c(COc2cccc(C)c2)[n+](C)c2ccccc21	ERAP1 inh 30.5 (no result: PGC1a acetyl inh)
COc1cc2c(cc1OC)CC(=O)N(C)CC2	none (no result: SIRT5 block, PGC1a acetyl inh)
O=C(O)C1C(c2ccccc2)=C1c1ccc(Br)cc1 (stereo not given)	FGF22 binding 43.1 (no result: SIRT5 block, PGC1a acetyl inh)
CCSc1nnc(CNC(=O)c2ccccc2F)n1-c1ccccc1OC	FGF22 binding 43.5
C[C@H]1CCCCO[C@H](CN(C)C(=O)Nc2cccc3ccccc23)[C@@H](C)CN([C@@H](C)CO)C(=O)c2cc(NS(=O)(=O)c3ccc(F)cc3)ccc2O1	SIRT5 block 17.1 (no result: FGF22 binding)
COc1ccc(C(=O)CSc2nnc(CN3CCCC3)n2-c2ccc(F)cc2)c(OC)c1	FGF22 binding 44 (no result: PGC1a acetyl inh)
C=CCc1cc(Cl)ccc1OCCN1CC(C)OC(C)C1 (stereo not given)	none (no result: PGC1a acetyl inh)
C[C@@H]1CN([C@H](C)CO)C(=O)Cc2cc(NS(=O)(=O)c3ccc(Cl)cc3)ccc2O[C@H]1CN(C)Cc1ccc(Oc2ccccc2)cc1	SIRT5 block 20.0
COc1cccc(-c2ccc3n(c2=O)C[C@H]2[C@H](CO)[C@@H](C(=O)NC4CCCC4)N[C@@H]32)c1	none (no result: FN deposition inh, PGC1a acetyl inh)
C[C@@H](O)C#Cc1ccc([C@@H]2[C@H](CO)N3CCCCN(CC4CC4)C[C@@H]23)cc1	none
Cc1cc2cc(CNC(=O)c3cccc([N+](=O)[O-])c3)ccc2n1C	none
COc1ccc(CNC(=O)CCNC(=O)c2ccc(C(C)(C)C)cc2)cc1OC	none (no result: FN deposition inh)
O=C(CC1CC1)N1[C@@H](CO)[C@@H](c2ccccc2)C12CN(Cc1cc(F)ccc1F)C2	none (no result: FN deposition inh)
C[C@H]1CN([C@@H](C)CO)C(=O)c2cc(NC(=O)CCCCCC(=O)Nc3ccccc3N)ccc2O[C@H]1CN(C)C(=O)Nc1ccc(F)cc1	none (no result: FN deposition inh)
O=C(O)c1ccc(-n2cccc2/C=C2/NC(=O)N(c3ccccc3)C2=O)cc1	SIRT5 block 25
CCCC(=O)Nc1ccc2c(c1)C(=O)N(C)C[C@H](OC)[C@H](C)CN(C)[C@@H](C)CO2	none (no result: FN deposition inh)
O=C(/C=C1\OCc2ccccc21)OCc1ccccc1	SIRT5 block 15.1 (no result: PGC1a acetyl inh)
CO[C@H]1CN(C)C(=O)c2ccc(NS(=O)(=O)C3CCCCC3)cc2OC[C@@H](C)NC[C@@H]1C	none (no result: SIRT5 block, ERAP1 inh, PGC1a acetyl inh, FGF22 binding)
C[C@H](CO)N1C[C@H](C)[C@@H](CN(C)Cc2ccncc2)OCCCC[C@H](C)Oc2ccc(NC(=O)Nc3ccc4c(c3)OCO4)cc2C1=O	SIRT5 block 16 (no result: FN deposition inh)
Cc1ccnc(NC(=O)CCC(=O)N(Cc2ccco2)C(C(=O)NC(C)C)c2ccc(F)cc2)c1 (stereo not given)	SIRT5 block 99.9 (no result: PGC1a acetyl inh)
O=C(NC1CCCCC1)C(c1ccccn1)N(C(=O)c1csnn1)C1CCCCC1 (stereo not given)	SIRT5 block 15 (no result: FGF22 binding)
O=C(c1ccc(Cl)cc1)C(Cn1cncn1)C(Sc1ccccc1)c1ccccc1 (stereo not given)	PGC1a acetyl inh 61 (no result: SIRT5 block, ERAP1 inh, FN deposition inh, FGF22 binding)
CCC(=O)N(C)C[C@H]1Oc2ncc(C#CCc3ccccc3)cc2C(=O)N([C@@H](C)CO)C[C@H]1C	none (no result: FN deposition inh)
Cc1ccc(CNC(=O)CSc2nnc3n2CCCCC3)cc1	none
O=C(c1cccnc1)N1N=C(C2CC2)CC1(O)C(F)(F)F (stereo not given)	FGF22 binding 44
CCCC(=O)Nc1ccc2c(c1)C(=O)N(C)C[C@@H](OC)[C@H](C)CN(Cc1ccccc1F)[C@@H](C)CO2	none
O=C(C[C@H]1C[C@@H]2c3cc(NS(=O)(=O)c4ccc(F)cc4)ccc3O[C@@H]2[C@@H](CO)O1)NCc1ccc(-c2ccccc2)cc1	SIRT5 block 17 (no result: FGF22 binding)
O=C(C[C@H]1C[C@H]2c3cc(NS(=O)(=O)c4ccc(F)cc4)ccc3O[C@H]2[C@H](CO)O1)NCc1ccc(Oc2ccccc2)cc1	none (no result: FN deposition inh)
C[C@@H]1CN([C@@H](C)CO)S(=O)(=O)c2ccc(C3=CCCC3)cc2O[C@H]1CN(C)S(C)(=O)=O	none (no result: SIRT5 block, ERAP1 inh, FN deposition inh, FGF22 binding)
COc1ccc(/C=C2\C(=O)NCC(=O)N2C)cc1	ERAP1 inh 86.2
O=C1C(Nc2ccccc2)=C/C(=N/S(=O)(=O)c2cccs2)c2ccccc21	PGC1a acetyl inh 59.3 (no result: SIRT5 block, ERAP1 inh, FN deposition inh, FGF22 binding)
CC(c1ccon1)N(C)Cc1cn[nH]c1-c1ccc(-c2ccccc2)cc1 (stereo not given)	none (no result: FN deposition inh, PGC1a acetyl inh)
C[C@@H]1CN([C@H](C)CO)C(=O)c2cc(NC(=O)c3ccncc3)ccc2O[C@@H](C)CCCCO[C@@H]1CN(C)S(=O)(=O)c1ccc(F)cc1	none
